This note sets out measurements from ChEMBL document CHEMBL5126600, “Discovery of the First-in-Class G9a/GLP Covalent Inhibitors” (J Med Chem, 2022).

For experiment [1], the target named is T1, Histone-lysine N-methyltransferase EHMT1 (Homo sapiens, UniProt Q9H9B1).
T1 sequence (Q9H9B1 whole entry): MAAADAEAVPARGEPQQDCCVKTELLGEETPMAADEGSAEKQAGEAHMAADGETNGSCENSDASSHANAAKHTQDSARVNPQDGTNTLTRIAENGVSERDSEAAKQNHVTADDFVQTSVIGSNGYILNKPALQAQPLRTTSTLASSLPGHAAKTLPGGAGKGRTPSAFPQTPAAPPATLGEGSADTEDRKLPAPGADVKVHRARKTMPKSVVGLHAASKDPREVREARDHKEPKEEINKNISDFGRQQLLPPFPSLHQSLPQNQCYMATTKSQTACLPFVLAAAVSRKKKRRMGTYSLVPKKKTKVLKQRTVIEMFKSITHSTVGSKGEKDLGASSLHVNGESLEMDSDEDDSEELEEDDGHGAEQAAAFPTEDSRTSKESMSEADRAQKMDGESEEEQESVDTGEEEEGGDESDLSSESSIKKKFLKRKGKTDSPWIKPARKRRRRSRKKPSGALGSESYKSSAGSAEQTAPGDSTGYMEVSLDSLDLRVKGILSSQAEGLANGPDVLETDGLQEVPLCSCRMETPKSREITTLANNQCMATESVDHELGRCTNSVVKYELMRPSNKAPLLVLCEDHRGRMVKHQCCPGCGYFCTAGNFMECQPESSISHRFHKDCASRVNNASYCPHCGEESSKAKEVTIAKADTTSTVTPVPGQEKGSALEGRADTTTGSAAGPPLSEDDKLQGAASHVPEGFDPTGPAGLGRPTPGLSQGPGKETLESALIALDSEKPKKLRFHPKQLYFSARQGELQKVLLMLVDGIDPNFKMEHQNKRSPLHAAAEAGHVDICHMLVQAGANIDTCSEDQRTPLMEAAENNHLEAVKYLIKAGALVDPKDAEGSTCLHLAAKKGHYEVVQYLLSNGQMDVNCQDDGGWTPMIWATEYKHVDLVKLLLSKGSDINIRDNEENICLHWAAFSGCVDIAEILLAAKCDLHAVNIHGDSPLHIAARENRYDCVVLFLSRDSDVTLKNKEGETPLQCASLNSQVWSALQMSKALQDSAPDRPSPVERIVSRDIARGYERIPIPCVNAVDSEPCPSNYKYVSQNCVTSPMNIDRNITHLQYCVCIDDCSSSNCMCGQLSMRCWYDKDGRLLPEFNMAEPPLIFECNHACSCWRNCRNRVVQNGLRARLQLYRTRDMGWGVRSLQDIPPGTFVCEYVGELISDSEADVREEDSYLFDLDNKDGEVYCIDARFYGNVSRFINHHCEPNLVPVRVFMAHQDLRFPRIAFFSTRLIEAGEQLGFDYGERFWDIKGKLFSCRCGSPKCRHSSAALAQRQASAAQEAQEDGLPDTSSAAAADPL
Description: Binding affinity to human GLP (982 to 1266 residues) assessed as dissociation constant by isothermal titration calorimetry method. A digest of the protocol:
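ITC at 25 °C in 50 mM Tris-HCl pH 7.5, 150 mM NaCl, 1% DMSO; 500 μM compound in syringe titrated into 50 μM G9a or GLP catalytic domain in cell (initial 0.4 μL injection then 13 injections), stirring 750 rpm; run time about 50 min; single binding site fit; mean ± SD of two independent measurements.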
(In general: ITC needs no label: the signal is the heat of the interaction.)

The target of experiment [2] is Histone-lysine N-methyltransferase SMYD3 (Homo sapiens) (UniProt Q9H7B4). The experiment in a line: Inhibition of recombinant human C-terminal His-tagged SMYD3 (2 to 428 residues) expressed in Sf9 insect cells at 1 uM using 3H-SAM as a substrate relative to control. Summed up: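 Contracted 3H-SAM methyl-transfer scintillation proximity assay against a panel of methyltransferases; compound tested at 1 μM in duplicate; inhibition expressed as percent of control enzyme activity.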

A further experiment has as its system MDA-MB-231. The experiment in a line: Down regulation of H3K9 dimethylation in human MDA-MB-231 cells at 0.2 to 5 uM by Western blot analysis. Particulars: dose 0.2-5 µM, time lower […], time upper 72.0 hrs, TDE = time-dependent effect. It is filed as functional, cell-based.

Sequence of Histone-lysine N-methyltransferase SMYD3 (Homo sapiens) (Q9H7B4 whole entry, the tested form may be a part): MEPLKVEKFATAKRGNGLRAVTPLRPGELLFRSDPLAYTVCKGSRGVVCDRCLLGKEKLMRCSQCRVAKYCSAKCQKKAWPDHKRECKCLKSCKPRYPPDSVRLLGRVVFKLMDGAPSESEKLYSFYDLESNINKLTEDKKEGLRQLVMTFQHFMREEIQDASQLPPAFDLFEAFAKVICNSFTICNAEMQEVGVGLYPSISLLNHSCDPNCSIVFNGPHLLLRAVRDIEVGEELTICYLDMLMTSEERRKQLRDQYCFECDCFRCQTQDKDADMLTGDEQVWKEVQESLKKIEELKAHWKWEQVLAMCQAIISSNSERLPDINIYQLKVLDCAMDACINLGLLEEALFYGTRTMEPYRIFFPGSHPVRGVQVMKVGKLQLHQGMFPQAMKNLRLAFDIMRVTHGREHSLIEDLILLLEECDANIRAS

Broadly, the Kd is the free concentration of one partner at which half of the binding sites on the other are occupied at equilibrium, for simple one-to-one binding. Broadly, the inhibition is the drop in the measured response relative to a control, in per cent. On to `C=CC(=O)Nc1cc(NC2CCN(C(C)C)CC2)c2cc(OC)c(OCCCN3CCCC3)cc2n1`, for which, in experiment [1], the Kd amounted to 46 nM. The inhibition in experiment [2] was under 50%. Besides, in the experiment on MDA-MB-231, the Activity result is “Tde”.
